Source: article PMC11439047 (Nature Communications, 2024)
Positions count from the first letter of the chain named.

How the values were obtained:
[1] = biological target: T1, P2X1 receptor F188L (Homo sapiens, UniProt P51575, F188L); experiment: Calcium ion influx assay; type: cell-based; conditions: maximal α,β-methylene ATP
T1 sequence (P51575 1-399 F188L): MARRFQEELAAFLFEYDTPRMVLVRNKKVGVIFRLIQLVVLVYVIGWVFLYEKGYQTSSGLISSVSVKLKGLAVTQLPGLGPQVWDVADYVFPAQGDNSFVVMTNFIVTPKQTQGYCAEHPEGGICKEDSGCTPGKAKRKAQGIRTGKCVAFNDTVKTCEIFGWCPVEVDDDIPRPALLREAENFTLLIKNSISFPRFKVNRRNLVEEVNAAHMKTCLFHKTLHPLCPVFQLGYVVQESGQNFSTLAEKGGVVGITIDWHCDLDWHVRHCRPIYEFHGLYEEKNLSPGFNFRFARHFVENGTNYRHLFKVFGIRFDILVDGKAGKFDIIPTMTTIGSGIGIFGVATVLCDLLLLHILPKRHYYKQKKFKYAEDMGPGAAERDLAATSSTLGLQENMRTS

[2] = biological target: T2, P2X1 receptor S286A (Homo sapiens, UniProt P51575, S286A); experiment: Saturation radioligand binding with [3H]-α,β-methylene ATP
T2 sequence (P51575 1-399 S286A): T1 sequence (P51575 1-399 F188L) with L188F, S286A
Summary of the method: (§1)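 Whole HEK293 Flp-In T-REx cells stably expressing receptor, tetracycline-induced (150 ng/ml, 2 days), 15,000 cells/well, washed in HEPES binding buffer pH 7.4 with Ca2+/Mg2+. Increasing [3H]-α,β-methylene ATP added, 3 h room temperature with gentle agitation; non-specific binding with 10 μM ATP. Ice-cold 0.9% NaCl washes, scintillation counting (CCPM). Specific binding fitted one-site; values above 300 nM termed not defined.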

[3] = biological target: T3, P2X1 receptor R139P (Homo sapiens, UniProt P51575, R139P); experiment: Calcium ion influx assay; type: cell-based; conditions: maximal α,β-methylene ATP
T3 sequence (P51575 1-399 R139P): T1 sequence (P51575 1-399 F188L) with R139P, L188F

[4] = biological target: T4, P2X1 receptor M214A (Homo sapiens, UniProt P51575, M214A); experiment: Saturation radioligand binding with [3H]-α,β-methylene ATP
T4 sequence (P51575 1-399 M214A): T1 sequence (P51575 1-399 F188L) with L188F, M214A

[5] = biological target: T5, P2X1 receptor K136A (Homo sapiens, UniProt P51575, K136A); experiment: Saturation radioligand binding with [3H]-α,β-methylene ATP
T5 sequence (P51575 1-399 K136A): T1 sequence (P51575 1-399 F188L) with K136A, L188F
Summary of the method: as §1

[6] = biological target: T3, P2X1 receptor R139P; experiment: as above
Summary of the method: as §1

[7] = biological target: T4, P2X1 receptor M214A; experiment: Calcium ion influx assay; type: cell-based
[8] = biological target: T6, P2X1 receptor R139A (Homo sapiens, UniProt P51575, R139A); experiment: Saturation radioligand binding with [3H]-α,β-methylene ATP
T6 sequence (P51575 1-399 R139A): T1 sequence (P51575 1-399 F188L) with R139A, L188F
Summary of the method: as §1

Nc1ncnc2c1ncn2[C@@H]1O[C@H](COP(=O)(O)CP(=O)(O)OP(=O)(O)O)[C@@H](O)[C@H]1O [α,β-methylene ATP]
time to achieve 50% decay, times WT-P2X1 [1]: approximately 1.5 times | binding affinity compared to WT-P2X1 [2]: comparable to that of WT-P2X1 | desensitisation rate compared to WT-P2X1 [3]: significantly slowed the desensitisation rate | binding affinity compared to WT-P2X1 [4]: beyond the threshold that could be accurately measured | binding affinity compared to WT-P2X1 [5]: similar | binding affinity compared to WT-P2X1 [6]: reduced | fold decrease in potency compared to WT-P2X1 [7]: 7 fold | desensitisation rate compared to WT-P2X1 ([7]; maximal α,β-methylene ATP): significantly slowed the desensitisation rate | fold decrease in affinity compared to WT-P2X1 [8]: 6 fold
